Assay results from different studies.
Lines come from different studies, so protocols differ.
Read-out: cell growth or viability

CC(C)Oc1ccc(S(=O)(=O)c2ccc(Oc3cc(OCC(N)=O)c(C(=O)C(Cl)Cl)cc3[N+](=O)[O-])cc2)cc1
IC50 (NCI-H1650; MTT; 72 h): 460 nM

COc1cc2c3c(n(CCCNC(C)C)c(=O)c2cc1OC)-c1nc2c(cc1C3=O)OCO2
IC50 (TC-32; MTS; 72 h): 55 nM

COc1nc(NCc2cn(-c3ccc(NC(=O)c4ccc(C)cc4)cc3)nn2)nc(OC)n1
IC50 (Caco-2; MTT; 72 h): 751 nM

C/C(=N\NC(=O)c1cccc(S(=O)(=O)N2CCN(C)CC2)c1)c1cc(Cl)ccc1O
IC50 (TC-32; resazurin): 3300 nM

CCCOc1nc(-c2cccc(O)c2)cc(-c2cc3ccccc3nc2N2CCOCC2)c1C#N
IC50 (Caco-2; MTT; 72 h): 130 nM

COc1cccc2c1C(=O)c1c(O)c3c(c(O)c1C2=O)C[C@@](O)(C(=O)CO)C[C@@H]3O[C@H]1C[C@H](N)[C@H](O)[C@H](C)O1
IC50 (Caco-2; MTT; 72 h): 1010 nM

CC1(C)CCC(CN2CCN(c3ccc(C(=O)NS(=O)(=O)c4ccc(NCC5CCOCC5)c([N+](=O)[O-])c4)c(Oc4cnc5[nH]ccc5c4)c3)CC2)=C(c2ccc(Cl)cc2)C1
IC50 (SU-DHL-4; ATP luminescence; 48 h): 25 nM

C=C(F)C(=O)N1CCN(c2nc(OC[C@@H]3CCCN3C)nc3c2CCN(c2cccc4cccc(Cl)c24)C3)C[C@@H]1CC#N
IC50 (HCC44; ATP luminescence; 3D culture): 3.82 nM

COc1nc(NCc2cn(-c3ccc(NC(=O)c4ccc(Cl)cc4)cc3)nn2)nc(OC)n1
IC50 (Caco-2; MTT; 72 h): 620 nM

C=CC(=O)N1CCN(c2nc(=O)n(-c3c(C)ccnc3C(C)C)c3nc(-c4c(O)cccc4F)c(F)cc23)[C@@H](C)C1
IC50 (HCC44; ATP luminescence): > 10000 nM

CCOc1nc(-c2cccc(O)c2)cc(-c2cc3ccccc3nc2N2CCOCC2)c1C#N
IC50 (Caco-2; MTT; 72 h): 141 nM

COc1nc(NCc2cn(-c3ccc(NC(=O)c4ccccc4)cc3)nn2)nc(OC)n1
IC50 (Caco-2; MTT; 72 h): 766 nM

Nc1n[nH]c2nc(-c3cccc(O)c3)cc(-c3cc4cc(Cl)ccc4nc3N3CCOCC3)c12
IC50 (Caco-2; MTT; 72 h): 191 nM

COc1nc(NCc2cn(-c3ccc(C(=O)Nc4ccc(C)cc4)cc3)nn2)nc(OC)n1
IC50 (Caco-2; MTT; 72 h): 514 nM

COc1cc2c3c(n(CCCNCCO)c(=O)c2cc1OC)-c1nc2c(cc1C3=O)OCO2
IC50 (TC-32; MTS; 72 h): 104 nM
